Assay results reported in article PMC5766692 (Journal of Ginseng Research, 2017).

Tests used:
[1] = Stability of the analytes in rat tissue homogenates under different conditions; format: in vitro ADME; conditions: for Short-term stability, accuracy (mean ± SD) / Freeze–thaw stability, accuracy (mean ± SD) / Long-term stability, accuracy (mean ± SD): tissue; for Freeze–thaw stability, accuracy (mean ± SD): three freeze (−80°C)-thaw (room temperature) cycles; for Long-term stability, accuracy (mean ± SD): −80°C for 1 mo
Procedure, shortened: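 Tissues rinsed in pH 7.4 sodium phosphate buffer, 0.5 g homogenised in 1 mL saline, then acetonitrile and digoxin IS added. Supernatant dried and redissolved in methanol for UPLC-MS/MS. QC tissue samples run in five replicates after storage at −80°C for 1 mo. Brain QC samples also put through three −80°C/room-temperature freeze–thaw cycles.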

[2] = format: in vivo, Sprague Dawley rats; conditions: rat plasma, oral WG, RG, FG extracts and free ginsenosides; for Time of first peak of the plasma concentration-time curve / Time of second peak of the plasma concentration-time curve: bimodal curve
Procedure, shortened: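 Male Sprague Dawley rats (240–260 g), fasted 12 h with water allowed, 5 per group. Dosed orally with 70% ethanol ginseng decoctions or a water mixture of pure ginsenosides (25, 86, 45, 42 mg/kg). Retro-orbital blood taken 0.083–36 h; plasma acetonitrile-precipitated with digoxin IS, dried, redissolved in methanol. Analysed by C18 UPLC-MS/MS in positive ion mode; profiles mean ± SD.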

[3] = Stability of the analytes in rat plasma under different conditions; format: in vitro ADME; conditions: for Freeze–thaw stability, accuracy (mean ± SD): three freeze (−80°C)-thaw (room temperature) cycles; for Long-term stability, accuracy (mean ± SD): −80°C for 1 mo
Procedure, shortened: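 Rat plasma QC samples (low, medium, high) run in five replicates by UPLC-MS/MS with digoxin IS. Long-term: stored at −80°C for 1 mo. Freeze–thaw: three cycles of −80°C freezing and room-temperature thawing. Post-preparative: extracted QC samples held in the autosampler at 15°C for 24 h. Precision […] taken as relative standard deviation of QC concentrations.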

[4] = format: in vivo, Sprague Dawley rats; conditions: rats, 30 min after oral RG, WG, FG extracts and free ginsenosides; heart, liver, spleen, lungs, kidneys, brain, muscle, testes
[5] = mouse; higher than free ginsenoside Re; cited from earlier work

| Stability in the various tissue homogenates during sample extraction and storage [1] | Short-term stability, accuracy (mean ± SD) ([1]; spiked 0.2 μg/mL) | Freeze–thaw stability, accuracy (mean ± SD) ([1]; spiked 0.2 μg/mL) | Long-term stability, accuracy (mean ± SD) ([1]; spiked 0.2 μg/mL) | Short-term stability, accuracy (mean ± SD) ([1]; spiked 0.5 μg/mL) | Freeze–thaw stability, accuracy (mean ± SD) ([1]; spiked 0.5 μg/mL) | Long-term stability, accuracy (mean ± SD) ([1]; spiked 0.5 μg/mL) | Short-term stability, accuracy (mean ± SD) ([1]; spiked 1.0 μg/mL) | Freeze–thaw stability, accuracy (mean ± SD) ([1]; spiked 1.0 μg/mL) | Long-term stability, accuracy (mean ± SD) ([1]; spiked 1.0 μg/mL) | Short-term stability, accuracy (mean ± SD) ([3]; plasma, spiked 2.0 μg/mL) | Freeze–thaw stability, accuracy (mean ± SD) ([3]; plasma, spiked 2.0 μg/mL) | Long-term stability, accuracy (mean ± SD) ([3]; plasma, spiked 2.0 μg/mL) | Stability in rat plasma during sample extraction and storage [3] | Time of first peak of the plasma concentration-time curve [2] | Time of second peak of the plasma concentration-time curve [2] | Short-term stability, accuracy (mean ± SD) ([3]; plasma, spiked 1.0 μg/mL) | Freeze–thaw stability, accuracy (mean ± SD) ([3]; plasma, spiked 1.0 μg/mL) | Long-term stability, accuracy (mean ± SD) ([3]; plasma, spiked 1.0 μg/mL) | SMILES | Tissue distribution (main tissues) [4] | also measured |
| --- | --- | --- | --- | --- | --- | --- | --- | --- | --- | --- | --- | --- | --- | --- | --- | --- | --- | --- | --- | --- | --- |
| stable | 102.4 ± 5.1% | 108.5 ± 6.0% | 104.5 ± 8.6% | 101.1 ± 7.0% | 109.2 ± 8.1% | 108.1 ± 6.7% | 105.0 ± 5.1% | 103.7 ± 7.0% | 101.0 ± 8.7% | 91.3 ± 5.3% | 96.2 ± 8.5% | 95.6 ± 7.7% | stable | – | – | – | – | – | CC(C)=CCC[C@](C)(O[C@@H]1O[C@H](CO[C@@H]2O[C@H](CO)[C@@H](O)[C@H](O)[C@H]2O)[C@@H](O)[C@H](O)[C@H]1O)[C@H]1CC[C@]2(C)[C@@H]1[C@H](O)C[C@@H]1[C@@]3(C)CC[C@H](O[C@@H]4O[C@H](CO)[C@@H](O)[C@H](O)[C@H]4O[C@@H]4O[C@H](CO)[C@@H](O)[C@H](O)[C@H]4O)C(C)(C)[C@@H]3CC[C@]12C [Rb1] | mainly distributed in the heart | Time of the single peak of the plasma concentration-time curve [2]: 8 to 10 h; Short-term stability, accuracy (mean ± SD) ([3]; plasma, spiked 5.0 μg/mL): 91.5 ± 6.8%; Freeze–thaw stability, accuracy (mean ± SD) ([3]; plasma, spiked 5.0 μg/mL): 103.3 ± 6.0%; Long-term stability, accuracy (mean ± SD) ([3]; plasma, spiked 5.0 μg/mL): 106.6 ± 6.8%; Short-term stability, accuracy (mean ± SD) ([3]; plasma, spiked 10 μg/mL): 94.4 ± 7.9%; Post-preparative stability, accuracy (mean ± SD) ([3]; plasma, spiked 10 μg/mL, extracted samples in automatic sampler at 15°C for 24 h): 94.5 ± 8.0%; Freeze–thaw stability, accuracy (mean ± SD) ([3]; plasma, spiked 10 μg/mL): 98.5 ± 8.2%; Long-term stability, accuracy (mean ± SD) ([3]; plasma, spiked 10 μg/mL): 93.9 ± 8.5% |
| stable | 107.2 ± 7.3% | 96.5 ± 8.4% | 95.5 ± 5.6% | 106.4 ± 8.5% | 95.7 ± 9.5% | 92.0 ± 9.4% | 93.8 ± 5.1% | 99.6 ± 3.4% | 94.4 ± 7.0% | 105.3 ± 6.0% | 104.3 ± 8.6% | 102.5 ± 2.3% | stable | 15 to 30 min | 8 to 12 h | 94.6 ± 5.2% | 106.5 ± 6.5% | 102.3 ± 9.6% | CC(C)=CCC[C@](C)(O[C@@H]1O[C@H](CO)[C@@H](O)[C@H](O)[C@H]1O)[C@H]1CC[C@]2(C)[C@@H]1[C@H](O)C[C@@H]1[C@@]3(C)CC[C@H](O[C@@H]4O[C@H](CO)[C@@H](O)[C@H](O)[C@H]4O[C@@H]4O[C@H](CO)[C@@H](O)[C@H](O)[C@H]4O)C(C)(C)[C@@H]3CC[C@]12C [Rd] | mainly distributed in the kidneys | Short-term stability, accuracy (mean ± SD) ([3]; plasma, spiked 0.1 μg/mL): 92.3 ± 4.3%; Freeze–thaw stability, accuracy (mean ± SD) ([3]; plasma, spiked 0.1 μg/mL): 92.5 ± 7.7%; Long-term stability, accuracy (mean ± SD) ([3]; plasma, spiked 0.1 μg/mL): 93.6 ± 8.5% |
| stable | 92.4 ± 4.8% | 100.7 ± 7.4% | 103.8 ± 6.5% | – | – | – | – | – | – | – | – | – | stable | 15 to 30 min | 8 to 12 h | 97.6 ± 3.5% | 99.0 ± 7.4% | 92.2 ± 7.4% | CC(C)=CCC[C@](C)(O[C@@H]1O[C@H](CO)[C@@H](O)[C@H](O)[C@H]1O)[C@H]1CC[C@]2(C)[C@@H]1[C@H](O)C[C@@H]1[C@@]3(C)CC[C@H](O)C(C)(C)[C@@H]3[C@@H](O[C@@H]3O[C@H](CO)[C@@H](O)[C@H](O)[C@H]3O[C@@H]3O[C@@H](C)[C@H](O)[C@@H](O)[C@H]3O)C[C@]12C [Re] | mainly distributed in the heart and lungs | Short-term stability, accuracy (mean ± SD) ([1]; spiked 0.01 μg/mL): 92.2 ± 8.7%; Freeze–thaw stability, accuracy (mean ± SD) ([1]; spiked 0.01 μg/mL): 92.7 ± 8.0%; Long-term stability, accuracy (mean ± SD) ([1]; spiked 0.01 μg/mL): 93.2 ± 5.8%; Short-term stability, accuracy (mean ± SD) ([1]; spiked 0.05 μg/mL): 96.6 ± 2.8%; Freeze–thaw stability, accuracy (mean ± SD) ([1]; spiked 0.05 μg/mL): 103.5 ± 5.5%; Long-term stability, accuracy (mean ± SD) ([1]; spiked 0.05 μg/mL): 105.5 ± 9.4%; Absorption of ginsenoside Re from ginseng berry extract [5]: 0.33–0.75%; Short-term stability, accuracy (mean ± SD) ([3]; plasma, spiked 0.1 μg/mL): 102.5 ± 9.0%; Freeze–thaw stability, accuracy (mean ± SD) ([3]; plasma, spiked 0.1 μg/mL): 93.3 ± 6.2%; Long-term stability, accuracy (mean ± SD) ([3]; plasma, spiked 0.1 μg/mL): 96.6 ± 4.1%; Short-term stability, accuracy (mean ± SD) ([3]; plasma, spiked 0.5 μg/mL): 94.4 ± 4.4%; Freeze–thaw stability, accuracy (mean ± SD) ([3]; plasma, spiked 0.5 μg/mL): 97.5 ± 7.0%; Long-term stability, accuracy (mean ± SD) ([3]; plasma, spiked 0.5 μg/mL): 98.7 ± 5.0% |
| stable | 92.3 ± 6.6% | 95.3 ± 6.6% | 92.3 ± 7.5% | – | – | – | – | – | – | 92.1 ± 8.6% | 94.3 ± 4.0% | 94.6 ± 5.6% | stable | 15 to 30 min | 8 to 12 h | 93.2 ± 7.0% | 107.0 ± 8.2% | 103.1 ± 9.4% | CC(C)=CCC[C@](C)(O[C@@H]1O[C@H](CO)[C@@H](O)[C@H](O)[C@H]1O)[C@H]1CC[C@]2(C)[C@@H]1[C@H](O)C[C@@H]1[C@@]3(C)CC[C@H](O)C(C)(C)[C@@H]3[C@@H](O[C@@H]3O[C@H](CO)[C@@H](O)[C@H](O)[C@H]3O)C[C@]12C [Rg1] | extensively distributed in the heart, lungs, and kidneys | Short-term stability, accuracy (mean ± SD) ([1]; spiked 0.01 μg/mL): 92.2 ± 2.3%; Freeze–thaw stability, accuracy (mean ± SD) ([1]; spiked 0.01 μg/mL): 100.2 ± 3.6%; Long-term stability, accuracy (mean ± SD) ([1]; spiked 0.01 μg/mL): 101.9 ± 5.3%; Short-term stability, accuracy (mean ± SD) ([1]; spiked 0.05 μg/mL): 102.5 ± 3.1%; Freeze–thaw stability, accuracy (mean ± SD) ([1]; spiked 0.05 μg/mL): 93.5 ± 9.1%; Long-term stability, accuracy (mean ± SD) ([1]; spiked 0.05 μg/mL): 94.7 ± 7.4%; Short-term stability, accuracy (mean ± SD) ([3]; plasma, spiked 0.5 μg/mL): 102.0 ± 6.4%; Freeze–thaw stability, accuracy (mean ± SD) ([3]; plasma, spiked 0.5 μg/mL): 106.1 ± 3.4%; Long-term stability, accuracy (mean ± SD) ([3]; plasma, spiked 0.5 μg/mL): 103.7 ± 8.0% |
